In series [1] the target is T1, Tyrosine-protein kinase BTK (Homo sapiens, UniProt Q06187). Briefly: Covalent inhibition of full-length BTK (unknown origin) expressed in Escherichia coli BL21 (DE3) at 100 nM incubated for 1 hr in presence of ATP by ADP-Glo kinase assay relative to control.
Series [2] deals with Epidermal growth factor receptor (Homo sapiens), P00533 [T790M]. Briefly: Inhibition of EGFR T790M mutant (unknown origin) expressed in expressed in Escherichia coli BL21 at 1 uM incubated for 1 hr by Eurofins-KinomeScan assay relative to control.
Series [3] relates to Epidermal growth factor receptor (Homo sapiens), P00533 [G719S]. The series can be described thus: Inhibition of EGFR G719S mutant (unknown origin) expressed in expressed in Escherichia coli BL21 at 1 uM incubated for 1 hr by Eurofins-KinomeScan assay relative to control.
For series [4], the target named is T1, Tyrosine-protein kinase BTK. The following applies: OCILY7, dose 500.0 nM, time 1.0 hrs.
For series [5] the target is unchanged. The following applies: OCILY7, dose 500.0 nM, time 1.0 hrs. The source holds these as a separate data set.
The test system of series [6] is Epidermal growth factor receptor (Homo sapiens), P00533 [L861Q]. Briefly: Inhibition of EGFR L861Q mutant (unknown origin) expressed in expressed in Escherichia coli BL21 at 1 uM incubated for 1 hr by Eurofins-KinomeScan assay relative to control.
Series [7] addresses T1, Tyrosine-protein kinase BTK. As to conditions: OCILY7, dose 500.0 nM, time 1.0 hrs. This is another data set of the same source.
Series [8] has the same target. The following applies: OCILY7, dose 500.0 nM, time 1.0 hrs. This is another data set of the same source.
Series [9] deals with Epidermal growth factor receptor (Homo sapiens), P00533 [G719C]. The series can be described thus: Inhibition of EGFR G719C mutant (unknown origin) expressed in expressed in Escherichia coli BL21 at 1 uM incubated for 1 hr by Eurofins-KinomeScan assay relative to control.
The nature of series [10]: Stability in human plasma assessed as parent compound remaining incubated for 3 hrs by UPLC-MS analysis. The class given is ADME, cell-free. The following applies: read-out: Stability.
Series [11] has as its system TMD8. The series can be described thus: Downregulation of CD83 gene expression in human TMD8 cells at 1 uM incubated for 8 hrs by RNA-sequencing analysis. It is filed as functional, cell-based. An outline of the steps:
(§1)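 TMD8 cells (RPMI-1640, 10% FBS, penicillin/streptomycin, 2 mM glutamine) exposed to compound or DMSO vehicle for 8 h; total RNA extracted for RNA-seq. Differential expression versus DMSO scored at FDR < 0.01 with log2 fold change beyond ±0.5.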

In series [12] the test system is TMD8. The series can be described thus: Downregulation of EGR2 gene expression in human TMD8 cells at 1 uM incubated for 8 hrs by RNA-sequencing analysis. The class given is functional, cell-based. An outline of the steps:
as §1

In series [13] the test system is TMD8. The series can be described thus: Downregulation of IL-10 gene expression in human TMD8 cells at 1 uM incubated for 8 hrs by RNA-sequencing analysis. It is filed as functional, cell-based. An outline of the steps: as §1
Series [14] has as its system TMD8. The series can be described thus: Downregulation of NR4A1 gene expression in human TMD8 cells at 1 uM incubated for 8 hrs by RNA-sequencing analysis. The class given is functional, cell-based. An outline of the steps:
as §1

The test system of series [15] is TMD8. Briefly: Downregulation of NFKBID gene expression in human TMD8 cells at 1 uM incubated for 8 hrs by RNA-sequencing analysis. It is filed as functional, cell-based. An outline of the steps:
as §1

Series [16] has as its system TMD8. The series can be described thus: Downregulation of LTA gene expression in human TMD8 cells at 1 uM incubated for 8 hrs by RNA-sequencing analysis. The class given is functional, cell-based. The method in brief:
as §1

Series [17] deals with TMD8. Briefly: Induction of necroptosis in human TMD8 cells assessed as upregulation of RIPK1 gene expression at 1 uM incubated for 8 hrs by RNA-sequencing analysis. The class given is functional, cell-based. The method in brief: (§2)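 TMD8 cells (RPMI-1640, 10% FBS, glutamine) exposed to compound at 1 μM or DMSO for 8 h. Total RNA extracted and analysed by RNA-seq. Differential expression called against DMSO at FDR < 0.01 with |log2FC| > 0.5.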

The target of series [18] is T1, Tyrosine-protein kinase BTK. As to conditions: OCILY7, dose 500.0 nM, time 1.0 hrs. This is another data set of the same source.
Series [19] deals with TMD8. Briefly: Induction of apoptosis in human TMD8 cells assessed as late apoptotic cells at 10 nM incubated for 72 hrs by Annexin-V/PI staining based flow cytometry (reference value: 25.4 %). It is filed as functional.
Series [20] concerns TMD8. Briefly: Downregulation of CYP1A1 gene expression in human TMD8 cells at 1 uM incubated for 8 hrs by RNA-sequencing analysis. It is filed as functional, cell-based. The method in brief:
as §2

The test system of series [21] is TMD8. Briefly: Induction of apoptosis in human TMD8 cells assessed as viable cells at 1000 nM incubated for 72 hrs by Annexin-V/PI staining based flow cytometry (reference value: 66 %). The following applies: read-out: Activity. The class given is functional.
For series [22], the system named is TMD8. The series can be described thus: Induction of apoptosis in human TMD8 cells assessed as necrotic cells at 1000 nM incubated for 72 hrs by Annexin-V/PI staining based flow cytometry (reference value: 3 %). The class given is functional.
Series [23] deals with TMD8. Briefly: Induction of necroptosis in human TMD8 cells assessed as upregulation of TNFSF10 gene expression at 1 uM incubated for 8 hrs by RNA-sequencing analysis. The class given is functional, cell-based. An outline of the steps: as §2
Series [24] deals with TMD8. The series can be described thus: Induction of apoptosis in human TMD8 cells assessed as necrotic cells at 10 nM incubated for 72 hrs by Annexin-V/PI staining based flow cytometry (reference value: 3 %). It is filed as functional.
Series [25] deals with TMD8. Briefly: Induction of necroptosis in human TMD8 cells assessed as upregulation of TRPM7 gene expression at 1 uM incubated for 8 hrs by RNA-sequencing analysis. It is filed as functional, cell-based. The method in brief: as §2
In series [26] the test system is TMD8. The series can be described thus: Induction of pyroptosis in human TMD8 cells assessed as upregulation of TLR8 gene expression at 1 uM incubated for 8 hrs by RNA-sequencing analysis. It is filed as functional, cell-based. An outline of the steps: as §2
Series [27] deals with TMD8. The series can be described thus: Induction of apoptosis in human TMD8 cells assessed as early apoptotic cells at 10 nM incubated for 72 hrs by Annexin-V/PI staining based flow cytometry (reference value: 4.8 %). It is filed as functional.
Series [28] concerns TMD8. The series can be described thus: Induction of apoptosis in human TMD8 cells assessed as early apoptotic cells at 1000 nM incubated for 72 hrs by Annexin-V/PI staining based flow cytometry (reference value: 4.8 %). It is filed as functional.
Series [29] has as its system TMD8. Briefly: Induction of apoptosis in human TMD8 cells assessed as necrotic cells at 100 nM incubated for 72 hrs by Annexin-V/PI staining based flow cytometry (reference value: 3 %). It is filed as functional.
Series [30] deals with TMD8. Briefly: Induction of pyroptosis in human TMD8 cells assessed as upregulation of TLR4 gene expression at 1 uM incubated for 8 hrs by RNA-sequencing analysis. The class given is functional, cell-based. The method in brief: as §2
A short description of series [31]: GSH reactivity in PBS buffer at pH 7.4 assessed as pseudo-first order rate constant incubated upto 6 hrs at 20 degreeC by LC-MS analysis. The class given is physicochemical. As to conditions: pH 7.4, 6 h. An outline of the steps:
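Compound at 100 μM with 1 mM GSH (10 equiv) in PBS pH 7.4, containing 100 μM 4-hydroxybenzoic acid as internal standard and 5% v/v DMSO, held at 20 °C. LC-MS traces taken every 10 min. Normalized integrals plotted against time to give a pseudo-first-order rate constant. Run in triplicate.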

Series [32] relates to TMD8. The series can be described thus: Induction of necroptosis in human TMD8 cells assessed as upregulation of TLR4 gene expression at 1 uM incubated for 8 hrs by RNA-sequencing analysis. It is filed as functional, cell-based. An outline of the steps: as §2
Series [33] deals with T1, Tyrosine-protein kinase BTK. Briefly: Inhibition of BTK in anti-IgM induced human OCILY7 cells assessed as increase in calcium flux at 250 nM incubated for […] followed by anti-IgM and Pluronic F127 stimulation measured after […] by Fluo-3 AM based flow cytometry. As to conditions: time 5.0 hrs. The class given is cell-based.
Series [34] deals with TMD8. The series can be described thus: Induction of pyroptosis in human TMD8 cells assessed as upregulation of NLRP7 gene expression at 1 uM incubated for 8 hrs by RNA-sequencing analysis. The class given is functional, cell-based. The method in brief: as §2
Series [35] deals with T1, Tyrosine-protein kinase BTK. The series can be described thus: Inhibition of NanoLuc fused BTK (unknown origin) transiently transfected in HEK293 cells incubated for 1 hr by NanoBRET assay. It is filed as cell-based.
Series [36] concerns TMD8. The series can be described thus: Induction of apoptosis in human TMD8 cells assessed as late apoptotic cells at 100 nM incubated for 72 hrs by Annexin-V/PI staining based flow cytometry (reference value: 25.4 %). It is filed as functional.
Series [37] deals with T1, Tyrosine-protein kinase BTK.

Consider 11 compounds from ChEMBL document CHEMBL5576142, “Exploring 2-Sulfonylpyrimidine Warheads as Acrylamide Surrogates for Targeted Covalent Inhibition: A BTK Story” (J Med Chem, 2024).

Calls of active or inactive are those of the source. No cut-off for these calls is given here.

Chain of Epidermal growth factor receptor (Homo sapiens), P00533 [G719C] (P00533 whole entry G719C): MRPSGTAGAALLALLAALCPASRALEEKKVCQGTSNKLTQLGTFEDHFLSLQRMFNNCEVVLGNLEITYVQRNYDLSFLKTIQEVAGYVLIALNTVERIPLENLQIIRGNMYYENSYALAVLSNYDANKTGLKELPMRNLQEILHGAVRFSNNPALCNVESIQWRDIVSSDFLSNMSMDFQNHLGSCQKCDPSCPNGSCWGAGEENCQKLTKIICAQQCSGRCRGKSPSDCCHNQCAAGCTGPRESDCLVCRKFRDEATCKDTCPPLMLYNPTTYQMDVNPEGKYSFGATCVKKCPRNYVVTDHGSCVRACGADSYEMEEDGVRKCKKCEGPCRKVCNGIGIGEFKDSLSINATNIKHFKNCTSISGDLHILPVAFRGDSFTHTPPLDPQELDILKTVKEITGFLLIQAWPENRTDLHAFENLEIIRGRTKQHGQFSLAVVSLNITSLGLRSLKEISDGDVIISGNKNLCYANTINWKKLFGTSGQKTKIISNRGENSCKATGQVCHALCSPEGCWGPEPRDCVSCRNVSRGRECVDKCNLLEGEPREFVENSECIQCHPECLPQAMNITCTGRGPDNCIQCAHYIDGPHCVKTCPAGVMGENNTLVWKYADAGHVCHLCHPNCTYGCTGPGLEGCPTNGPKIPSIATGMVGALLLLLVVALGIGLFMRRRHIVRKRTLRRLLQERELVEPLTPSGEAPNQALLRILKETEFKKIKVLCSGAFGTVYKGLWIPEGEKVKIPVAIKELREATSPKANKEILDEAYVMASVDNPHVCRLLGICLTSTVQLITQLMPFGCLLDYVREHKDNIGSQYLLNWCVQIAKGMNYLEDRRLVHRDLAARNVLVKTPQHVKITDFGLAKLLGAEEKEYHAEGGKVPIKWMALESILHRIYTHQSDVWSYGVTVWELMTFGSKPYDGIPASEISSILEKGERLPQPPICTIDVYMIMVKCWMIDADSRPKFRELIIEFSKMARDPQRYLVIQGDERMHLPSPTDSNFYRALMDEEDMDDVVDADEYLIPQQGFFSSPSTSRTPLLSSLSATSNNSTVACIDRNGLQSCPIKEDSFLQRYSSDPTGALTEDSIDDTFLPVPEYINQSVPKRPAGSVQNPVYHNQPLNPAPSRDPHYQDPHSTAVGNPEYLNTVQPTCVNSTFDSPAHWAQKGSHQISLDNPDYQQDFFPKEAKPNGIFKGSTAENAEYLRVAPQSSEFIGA
Chain of Epidermal growth factor receptor (Homo sapiens), P00533 [T790M] (P00533 whole entry T790M): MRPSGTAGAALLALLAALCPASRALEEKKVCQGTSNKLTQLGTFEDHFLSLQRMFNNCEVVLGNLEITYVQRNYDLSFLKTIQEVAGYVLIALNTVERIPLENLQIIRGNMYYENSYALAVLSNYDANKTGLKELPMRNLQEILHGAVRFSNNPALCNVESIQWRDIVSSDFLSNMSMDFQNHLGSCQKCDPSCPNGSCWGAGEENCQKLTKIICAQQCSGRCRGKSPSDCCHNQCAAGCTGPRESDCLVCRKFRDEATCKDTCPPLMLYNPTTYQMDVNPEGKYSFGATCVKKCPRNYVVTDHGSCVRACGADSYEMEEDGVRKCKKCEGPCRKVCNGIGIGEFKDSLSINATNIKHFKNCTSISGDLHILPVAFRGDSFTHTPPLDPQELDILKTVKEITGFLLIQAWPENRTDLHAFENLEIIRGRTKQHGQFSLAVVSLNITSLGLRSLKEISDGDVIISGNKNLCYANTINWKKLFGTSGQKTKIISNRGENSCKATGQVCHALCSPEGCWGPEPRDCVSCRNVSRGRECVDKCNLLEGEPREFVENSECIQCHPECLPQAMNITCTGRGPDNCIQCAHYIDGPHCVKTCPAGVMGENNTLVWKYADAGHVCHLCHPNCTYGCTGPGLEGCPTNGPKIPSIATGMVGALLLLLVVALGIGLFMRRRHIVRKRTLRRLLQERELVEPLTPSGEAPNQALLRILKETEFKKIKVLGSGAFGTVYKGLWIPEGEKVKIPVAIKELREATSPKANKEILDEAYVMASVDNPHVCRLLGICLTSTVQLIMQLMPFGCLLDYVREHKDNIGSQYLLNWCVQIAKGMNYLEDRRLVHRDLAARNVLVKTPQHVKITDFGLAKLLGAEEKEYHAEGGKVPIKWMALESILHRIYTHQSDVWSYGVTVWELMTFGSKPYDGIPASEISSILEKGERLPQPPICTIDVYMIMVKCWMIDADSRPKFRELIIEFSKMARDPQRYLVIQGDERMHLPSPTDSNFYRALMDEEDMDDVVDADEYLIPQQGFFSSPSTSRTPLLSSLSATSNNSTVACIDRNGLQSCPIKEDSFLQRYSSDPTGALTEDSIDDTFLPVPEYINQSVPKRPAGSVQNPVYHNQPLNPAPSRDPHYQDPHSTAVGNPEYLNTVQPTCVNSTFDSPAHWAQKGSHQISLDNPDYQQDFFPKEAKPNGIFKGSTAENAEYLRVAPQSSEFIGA
Chain of Epidermal growth factor receptor (Homo sapiens), P00533 [G719S] (P00533 whole entry G719S): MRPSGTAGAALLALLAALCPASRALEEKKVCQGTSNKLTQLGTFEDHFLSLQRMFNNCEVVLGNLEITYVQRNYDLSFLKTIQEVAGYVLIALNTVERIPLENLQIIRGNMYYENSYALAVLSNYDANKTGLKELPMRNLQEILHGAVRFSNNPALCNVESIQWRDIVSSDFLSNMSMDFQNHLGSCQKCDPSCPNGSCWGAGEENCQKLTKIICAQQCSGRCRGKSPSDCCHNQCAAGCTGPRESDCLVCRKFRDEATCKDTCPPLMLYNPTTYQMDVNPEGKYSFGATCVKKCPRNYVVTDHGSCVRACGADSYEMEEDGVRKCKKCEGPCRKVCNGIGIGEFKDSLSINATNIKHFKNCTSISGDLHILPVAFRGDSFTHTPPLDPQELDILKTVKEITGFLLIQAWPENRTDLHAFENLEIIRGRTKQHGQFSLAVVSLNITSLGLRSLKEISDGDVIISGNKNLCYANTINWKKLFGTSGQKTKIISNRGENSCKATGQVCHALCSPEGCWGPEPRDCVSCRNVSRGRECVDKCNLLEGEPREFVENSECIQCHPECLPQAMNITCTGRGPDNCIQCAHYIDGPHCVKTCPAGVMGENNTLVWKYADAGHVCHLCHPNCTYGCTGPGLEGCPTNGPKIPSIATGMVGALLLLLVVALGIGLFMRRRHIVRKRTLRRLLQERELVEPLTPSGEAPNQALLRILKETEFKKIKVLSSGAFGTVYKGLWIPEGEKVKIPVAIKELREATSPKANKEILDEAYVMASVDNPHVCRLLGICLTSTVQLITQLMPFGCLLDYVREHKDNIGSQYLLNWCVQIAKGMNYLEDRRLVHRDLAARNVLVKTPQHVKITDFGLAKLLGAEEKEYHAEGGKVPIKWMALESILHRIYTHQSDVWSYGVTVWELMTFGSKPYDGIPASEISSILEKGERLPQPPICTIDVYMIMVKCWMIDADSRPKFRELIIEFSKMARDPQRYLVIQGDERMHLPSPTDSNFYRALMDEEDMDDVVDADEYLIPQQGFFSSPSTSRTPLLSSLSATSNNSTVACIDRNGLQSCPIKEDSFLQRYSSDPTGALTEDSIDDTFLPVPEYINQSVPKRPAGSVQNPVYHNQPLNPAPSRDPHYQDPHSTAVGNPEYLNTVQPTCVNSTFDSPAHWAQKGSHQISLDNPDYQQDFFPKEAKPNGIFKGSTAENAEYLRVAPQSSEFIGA
T1 sequence (Q06187 whole entry): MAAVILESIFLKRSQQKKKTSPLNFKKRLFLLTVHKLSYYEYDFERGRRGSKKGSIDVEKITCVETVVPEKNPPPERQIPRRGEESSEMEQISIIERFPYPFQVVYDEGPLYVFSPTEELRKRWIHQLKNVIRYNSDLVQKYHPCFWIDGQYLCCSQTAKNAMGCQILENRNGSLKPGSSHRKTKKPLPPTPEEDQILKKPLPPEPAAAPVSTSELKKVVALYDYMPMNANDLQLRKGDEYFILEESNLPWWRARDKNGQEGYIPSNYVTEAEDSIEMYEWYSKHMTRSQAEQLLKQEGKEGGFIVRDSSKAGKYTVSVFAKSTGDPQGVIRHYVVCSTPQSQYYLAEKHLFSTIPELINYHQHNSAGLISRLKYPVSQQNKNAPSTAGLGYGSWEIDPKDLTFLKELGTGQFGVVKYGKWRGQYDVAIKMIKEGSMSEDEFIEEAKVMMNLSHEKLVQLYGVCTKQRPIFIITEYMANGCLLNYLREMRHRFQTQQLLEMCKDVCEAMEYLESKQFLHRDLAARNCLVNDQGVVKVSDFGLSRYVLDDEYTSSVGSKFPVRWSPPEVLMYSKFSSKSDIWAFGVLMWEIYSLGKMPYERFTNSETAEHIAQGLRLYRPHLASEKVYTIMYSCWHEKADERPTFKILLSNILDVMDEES

As for `CS(=O)(=O)c1nccc(C(=O)N2CCC[C@H](n3nc(-c4ccc(Oc5ccccc5)cc4)c4c(N)ncnc43)C2)n1`, in series [1], the inhibition was 80%.
As to `CCOC(=O)c1cnc(S(C)(=O)=O)nc1N1CCC[C@H](n2nc(-c3ccc(Oc4ccccc4)cc3)c3c(N)ncnc32)C1`, in series [1], the inhibition was above 95%. Moreover, the inhibition result in series [2], in series [3], in series [4], in [6] and in [9] was “Active” each time. Also, the inhibition entry in series [5], in series [7] and in series [8] was “inactive” each time. Further, the remaining at 3 h in [10] worked out at 22%.
Regarding `CCCCS(=O)(=O)c1ncc(C(=O)N2CCC[C@H](n3nc(-c4ccc(Oc5ccccc5)cc4)c4c(N)ncnc43)C2)cn1`, the inhibition in series [1] amounted to 40%.
The same measure, in the same setting: the value for `CS(=O)(=O)c1ncc(C(=O)N2CCC[C@H](n3nc(-c4ccc(Oc5ccccc5)cc4)c4c(N)ncnc43)C2)cn1` was 80%.
As for `COC(=O)c1cnc(S(C)(=O)=O)nc1N1CCC[C@H](n2nc(-c3ccc(Oc4ccccc4)cc3)c3c(N)ncnc32)C1`, the inhibition result in series [2], in series [3], in series [4], in series [6] and in [9] was “Active” in each case. The inhibition entry in series [5], in [7] and in [8] was “inactive” throughout.
Turning to `C=CC(=O)N1CCC[C@@H](n2nc(-c3ccc(Oc4ccccc4)cc3)c3c(N)ncnc32)C1`, the outcome in the series on TMD8 [11], in the series on TMD8 [12], in the series on TMD8 [13], in the series on TMD8 [14], in the series with TMD8 [15] and in the series on TMD8 [16] was Active.
As for `Nc1ncnc2c1c(-c1ccc(Oc3ccccc3)cc1)nn2[C@H]1CCCN(C(=O)c2cnc(S(=O)(=O)c3ccccc3)nc2)C1`, the inhibition in [1] came to 40%.
Take `CS(=O)(=O)c1ncc(Cl)c(C(=O)N2CCC[C@H](n3nc(-c4ccc(Oc5ccccc5)cc4)c4c(N)ncnc43)C2)n1`: the inhibition in [1] worked out at 80%.
Consider `CNC(=O)c1cnc(S(C)(=O)=O)nc1N1CCC[C@H](n2nc(-c3ccc(Oc4ccccc4)cc3)c3c(N)ncnc32)C1`, for which the outcome in the series with TMD8 [17], with TMD8 [20], with TMD8 [23], with TMD8 [25], with TMD8 [26] and with TMD8 [30] was Active. The result with TMD8 [32] and in the series on TMD8 [34] was Active. Also, the inhibition result in series [18], in series [5], in [7] and in [8] was “inactive” in each case. In addition, the Activity came to 26.6% with TMD8 [19]; 4.5% with TMD8 [22]; 3.9% in the series on TMD8 [24]; 3.4% with TMD8 [27]; 14.5% in the series with TMD8 [28]; 4.6% with TMD8 [29]. In the series with TMD8 [36], the Activity is 53%. The inhibition entry in series [2], in series [3], in [4], in series [6], in [33] and in [9] was “Active” each time. Also, the viability at 1 µM in the series with TMD8 [21] came out at 14.7%. Also, the K in series [31] is given as 47 10^-5/s. In addition, inhibition in series [35] was half-maximal at 0.6 nM (IC50).
`Cc1cnc(S(C)(=O)=O)nc1N1CCC[C@H](n2nc(-c3ccc(Oc4ccccc4)cc3)c3c(N)ncnc32)C1`: the inhibition entry in series [18], in series [5], in series [7] and in [8] was “inactive” in each case. The Kinact in series [37] turned out to be 0.007 s⁻¹. In addition, the inhibition entry in series [2], in series [3], in series [4], in series [6], in [33] and in [9] was “Active” each time.
Take `CCCCS(=O)(=O)c1nccc(C(=O)N2CCC[C@H](n3nc(-c4ccc(Oc5ccccc5)cc4)c4c(N)ncnc43)C2)n1`: the inhibition in series [1] is 40%.
